Data reported in ChEMBL document CHEMBL1152668, “Synthesis, reactivity and biological evaluation of novel halogenated tripentones” (Bioorg Med Chem, 2009).
Activity calls are given as the source filed them. The calls are words filed in the database; no cut-off is given here.

Tests used:
KB [1] = test: Growth inhibition of human KB cells at 10 uM after 72 hrs by MTS assay; assay type: functional; settings: read-out: GI
KB [2] = test: Growth inhibition of human KB cells at 1 uM after 72 hrs by MTS assay; assay type: functional; settings: read-out: GI
L1210 = test: Cytotoxicity against mouse L1210 cells after 72 hrs by MTS assay; assay type: functional, cell-based; settings: L1210, 72 h
MCF7 = test: Cytotoxicity against human MCF7 cells at 0.05 to 1000 nM after 72 hrs by MTS assay; assay type: functional, cell-based
How it was run: (§1)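 Cultured in RPMI medium under 5% CO2, then seeded in 96-well plates and treated 24 h later with DMSO solutions at 0.05 nM–1 µM, with 1% DMSO vehicle controls. After 72 h exposure, MTS incubated 3 h at 37 °C and absorbance read at 490 nm. Inhibition = (1 − OD490 treated/OD490 control)×100; IC50 from separate duplicate experiments.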

KB [3] = test: Cytotoxicity against human KB cells at 0.05 to 1000 nM after 72 hrs by MTS assay; assay type: functional, cell-based
How it was run: (§2)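 Cells maintained in D-MEM with 10% fetal calf serum, penicillin, streptomycin and fungizone under 5% CO2. Plated in 96-well plates and dosed 24 h later with compound in DMSO, 0.05 nM to 1 µM, with 1% DMSO vehicle controls. After 72 h, MTS added for 3 h at 37 °C and A490 read. Inhibition = (1 − OD treated/OD control)×100; IC50 from separate duplicates.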

MRC5 = test: Cytotoxicity against human MRC5 cells at 0.05 to 1000 nM after 72 hrs by MTS assay; assay type: cell-based; settings: mrc5, 72 h, 1 µM; how it was run: as §2
Vero = test: Cytotoxicity against african green monkey Vero cells at 0.05 to 1000 nM after 72 hrs by MTS assay; assay type: cell-based; settings: chlorocebus sabaeus, 1 µM; how it was run: as §2
HCT-116 = test: Cytotoxicity against human HCT116 cells at 0.05 to 1000 nM after 72 hrs by MTS assay; assay type: functional, cell-based; how it was run: as §1
HL-60 = test: Cytotoxicity against human HL60 cells at 0.05 to 1000 nM after 72 hrs by MTS assay; assay type: functional, cell-based; how it was run: as §1
HCT-15 = test: Cytotoxicity against human HCT15 cells at 0.05 to 1000 nM after 72 hrs by MTS assay; assay type: functional, cell-based; how it was run: as §1

Structure (SMILES)	inhibition of growth at 10 µM (KB [1])	inhibition of growth at 1 µM (KB [2])	IC50 (L1210)	other results
COc1ccc(-c2cc3n(c2)-c2c(-c4ccc(OC)c(O)c4)csc2C3=O)cc1O	90%	15%		
COC(=O)/C=C/c1cc2n(c1)-c1c(-c3ccc(OC)c(O)c3)csc1C2=O	1%	3%		
COc1ccc(-c2csc3c2-n2cc(Br)cc2C3=O)cc1O	94%	94%	0.017 µM	
COc1ccc(-c2csc3c2-n2cc(-c4cccnc4)cc2C3=O)cc1O	64%	20%		
COc1ccc(-c2cc3n(c2)-c2c(-c4ccc(OC)c(O)c4)csc2C3=O)cc1	98%	94%	0.113 µM	
COc1ccc(-c2csc3c2-n2cc(-c4ccc(OC)c(OC)c4)cc2C3=O)cc1O	97%	15%		
COc1ccc(-c2csc3c2-n2cc(-c4cc(OC)c(OC)c(OC)c4)cc2C3=O)cc1O	35%			
COc1ccc(-c2csc3c2-n2cccc2C3=O)cc1O	86%	86%	0.004 µM	Activity (MCF7): Active; Activity (KB [3]): Active; Activity (MRC5): Non-toxic; Activity (Vero): Non-toxic; Activity (HCT-116): Active; Activity (HL-60): Active; Activity (HCT-15): Active
